Results from ChEMBL document CHEMBL3085721, “Nonhydrolyzable ATP analogues as selective inhibitors of human NPP1: a combined computational/experimental study” (J Med Chem, 2013).

Tests used:
[1] = molecular target: T1, Ectonucleoside triphosphate diphosphohydrolase 3 (Homo sapiens) (UniProt O75355); test: Inhibition of human NTPDase3 assessed as amount of inorganic phosphate released using ATP as the substrate preincubated at 100 uM for 3 mins before substrate addition after 15 mins by malachite green reagent method
T1 sequence (whole entry): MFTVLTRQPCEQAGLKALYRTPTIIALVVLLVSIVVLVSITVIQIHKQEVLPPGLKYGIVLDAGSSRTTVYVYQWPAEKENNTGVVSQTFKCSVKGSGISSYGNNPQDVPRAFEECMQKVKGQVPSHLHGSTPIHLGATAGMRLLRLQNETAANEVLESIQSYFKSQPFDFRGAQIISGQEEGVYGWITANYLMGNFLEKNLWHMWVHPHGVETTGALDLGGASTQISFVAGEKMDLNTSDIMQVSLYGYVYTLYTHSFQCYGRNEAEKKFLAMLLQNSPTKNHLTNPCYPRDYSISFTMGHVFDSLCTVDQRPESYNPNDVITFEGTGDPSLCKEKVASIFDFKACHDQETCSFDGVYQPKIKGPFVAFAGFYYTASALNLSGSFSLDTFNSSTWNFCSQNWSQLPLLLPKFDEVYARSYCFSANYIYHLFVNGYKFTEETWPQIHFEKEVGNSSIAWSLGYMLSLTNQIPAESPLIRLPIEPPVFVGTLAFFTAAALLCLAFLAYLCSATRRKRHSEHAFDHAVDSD
Method in brief: (§1)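 Crude extracts of COS-7 cells transiently transfected with human NTPDase1, -2, -3 or -8, preincubated 3 min at 37 °C in Tris-Ringer medium pH 7.4 with analogue (final 100 μM). Started with 100 μM ATP, stopped after 15 min with malachite green; released Pi read at 630 nm. ATP alone set as 100%. Mean ± SD of 3−6 experiments in triplicate.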

[2] = molecular target: T2, Ectonucleotide pyrophosphatase/phosphodiesterase family member 1 (Homo sapiens) (UniProt P22413); test: Inhibition of human NPP1 expressed in COS7 cells assessed as production of p-nitrophenol using pnp-TMP as the substrate preincubated at 100 uM for 3 mins before substrate addition measured after 15 mins […]; assay type: cell-based; details: COS-7
T2 sequence (whole entry): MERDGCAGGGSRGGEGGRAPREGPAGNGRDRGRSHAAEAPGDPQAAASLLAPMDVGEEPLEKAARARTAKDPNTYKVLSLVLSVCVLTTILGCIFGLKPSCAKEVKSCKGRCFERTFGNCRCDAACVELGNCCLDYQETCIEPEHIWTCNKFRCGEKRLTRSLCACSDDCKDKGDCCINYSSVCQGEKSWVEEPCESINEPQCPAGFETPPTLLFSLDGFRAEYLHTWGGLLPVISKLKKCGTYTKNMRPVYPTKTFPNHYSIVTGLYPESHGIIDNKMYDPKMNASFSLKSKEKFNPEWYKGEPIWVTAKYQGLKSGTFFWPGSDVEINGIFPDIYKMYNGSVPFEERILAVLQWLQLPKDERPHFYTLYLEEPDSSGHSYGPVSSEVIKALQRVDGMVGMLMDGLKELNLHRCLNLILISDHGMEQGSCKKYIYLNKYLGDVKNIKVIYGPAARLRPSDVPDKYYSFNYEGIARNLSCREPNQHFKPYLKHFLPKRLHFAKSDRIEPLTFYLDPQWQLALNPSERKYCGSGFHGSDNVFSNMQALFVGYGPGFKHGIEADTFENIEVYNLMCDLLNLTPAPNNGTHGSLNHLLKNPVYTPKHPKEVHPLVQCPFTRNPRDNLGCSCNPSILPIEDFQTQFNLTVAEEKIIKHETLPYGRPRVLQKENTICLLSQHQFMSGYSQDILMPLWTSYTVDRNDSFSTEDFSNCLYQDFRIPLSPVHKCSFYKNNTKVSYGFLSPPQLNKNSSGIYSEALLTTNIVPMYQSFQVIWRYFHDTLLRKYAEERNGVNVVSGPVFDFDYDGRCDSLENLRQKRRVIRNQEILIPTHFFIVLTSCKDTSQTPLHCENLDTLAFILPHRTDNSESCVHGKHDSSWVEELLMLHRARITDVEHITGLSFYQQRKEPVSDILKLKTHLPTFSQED
Method in brief: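 Crude extracts of COS-7 cells transiently transfected with human NPP1 or NPP3, preincubated 3 min at 37 °C in 1 mM CaCl2, 140 mM NaCl, 5 mM KCl, 50 mM Tris pH 8.5 with analogue at 100 μM. Reaction started with 100 μM pnp-TMP; p-nitrophenol at 410 nm after 15 min. Activity without analogue set as 100%. Mean ± SD of 3−6 experiments in triplicate.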

[3] = molecular target: T3, Ectonucleoside triphosphate diphosphohydrolase 2 (Homo sapiens) (UniProt Q9Y5L3); test: Inhibition of human NTPDase2 assessed as amount of inorganic phosphate released using ATP as the substrate preincubated at 100 uM for 3 mins before substrate addition after 15 mins by malachite green reagent method; method in brief: as §1
T3 sequence (whole entry): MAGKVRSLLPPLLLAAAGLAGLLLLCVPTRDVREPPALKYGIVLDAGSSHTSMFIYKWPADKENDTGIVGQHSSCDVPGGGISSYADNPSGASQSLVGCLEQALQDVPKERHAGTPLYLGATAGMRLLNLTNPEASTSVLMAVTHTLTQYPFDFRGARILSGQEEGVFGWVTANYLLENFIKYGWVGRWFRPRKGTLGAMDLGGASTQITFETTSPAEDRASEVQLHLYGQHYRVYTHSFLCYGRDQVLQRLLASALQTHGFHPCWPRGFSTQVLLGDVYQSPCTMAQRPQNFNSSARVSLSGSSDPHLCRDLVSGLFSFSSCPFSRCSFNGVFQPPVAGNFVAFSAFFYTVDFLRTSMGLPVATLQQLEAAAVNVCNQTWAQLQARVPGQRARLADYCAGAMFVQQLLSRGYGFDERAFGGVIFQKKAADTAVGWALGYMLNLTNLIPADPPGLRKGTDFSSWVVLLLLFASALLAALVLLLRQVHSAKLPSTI

[4] = molecular target: T4, Ectonucleotide pyrophosphatase/phosphodiesterase family member 1 (Homo sapiens, UniProt P22413); test: Mixed type inhibition of human NPP1 expressed in COS7 cells assessed as production of p-nitrophenol using pnp-TMP as the substrate preincubated for 3 mins before substrate addition measured after 15 mins by Dixon/Cornish Bowden method; assay type: cell-based, COS-7; details: read-out: Ki(app)
T4 sequence (P22413 whole entry): T2 sequence (whole entry)
Method in brief: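 Crude protein extract from COS-7 cells transiently transfected with human NPP1 (sonicated, debris cleared at 300g), preincubated 3 min at 37 °C with inhibitor (0, 25, 50, 100 μM) in 1 mM CaCl2, 140 mM NaCl, 5 mM KCl, 50 mM Tris pH 8.5. pnp-TMP (25, 50, 100 μM) added; p-nitrophenol read at 410 nm after 15 min. Ki,app and inhibition type from Dixon and Cornish-Bowden plots, three independent experiments.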

Row | SMILES | inhibition [1] | inhibition [2] | inhibition [3] | Ki [4]
1 | CSc1nc(N)c2ncn([C@@H]3O[C@H](COP(=O)(O)C(F)(F)P(=O)(O)O)[C@@H](O)[C@H]3O)c2n1 | < 18% | 90% | < 18% | 26 µM
2 | B[P@](=O)(OC[C@H]1O[C@@H](n2cnc3c(N)ncnc32)[C@H](O)[C@@H]1O)OP(=O)(O)CP(=O)(O)O | < 18% | 80% | < 18% | 7 µM
3 | B[P@](=O)(OC[C@H]1O[C@@H](n2cnc3c(N)nc(SC)nc32)[C@H](O)[C@@H]1O)OP(=O)(O)CP(=O)(O)O | < 18% | 80% | < 18% | 56 µM
4 | B[P@@](=O)(OC[C@H]1O[C@@H](n2cnc3c(N)nc(SC)nc32)[C@H](O)[C@@H]1O)OP(=O)(O)C(F)(F)P(=O)(O)O | – | 90% | 50% | –
5 | B[P@@](=O)(OC[C@H]1O[C@@H](n2cnc3c(N)ncnc32)[C@H](O)[C@@H]1O)OP(=O)(O)CP(=O)(O)O | < 18% | 90% | < 18% | 0.5 µM
